Source: ChEMBL document CHEMBL1156597, “Structure-activity relationship of kahalalide F synthetic analogues” (J Med Chem, 2008)

Experiments:
DU-145 = assay: Cytotoxicity against human DU145 cells after 48 hrs by SRB assay; format: functional, cell-based; settings: Homo sapiens, DU-145, 48 h; for CC50: read-out: LC50 (the source's name)
Procedure, shortened: (§1)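 Cells grown in RPMI 1640 with 10% FBS and penicillin/streptomycin at 37 °C and 5% CO₂, trypsinized, then seeded at 5 × 10³/well. After 18 h drug-free attachment, samples in DMSO/EtOH/PBS (0.5:0.5:99) were added for 48 h continuous exposure. Cells were fixed with cold TCA (1 h, 4 °C) and stained with SRB (10 min). Tris-solubilized stain read at 490 nm. Triplicate wells, mean ± SD; GI₅₀ derived.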

[1] = Cytotoxicity against human IGROV cells after 48 hrs by SRB assay; format: functional; settings: for CC50: read-out: LC50 (the source's name); procedure, shortened: as §1
[2] = Cytotoxicity against human IGROV-ET cells after 48 hrs by SRB assay; format: functional; settings: for CC50: read-out: LC50 (the source's name); procedure, shortened: as §1
SK-BR-3 = assay: Cytotoxicity against human SKBR3 cells after 48 hrs by SRB assay; format: functional; settings: SK-BR-3, 48 h; for CC50: read-out: LC50 (the source's name); procedure, shortened: as §1
SK-MEL-28 = assay: Cytotoxicity against human SK-MEL-28 cells after 48 hrs by SRB assay; format: functional, cell-based; settings: Homo sapiens, SK-MEL-28, 48 h; for CC50: read-out: LC50 (the source's name); procedure, shortened: as §1
A549 = assay: Cytotoxicity against human A549 cells after 48 hrs by SRB assay; format: functional, cell-based; settings: Homo sapiens, A549, 48 h; procedure, shortened: as §1
K562 = assay: Cytotoxicity against human K562 cells after 48 hrs by SRB assay; format: functional; settings: K562, 48 h; for CC50: read-out: LC50 (the source's name); procedure, shortened: as §1
PANC-1 = assay: Cytotoxicity against human PANC1 cells after 48 hrs by SRB assay; format: functional; settings: PANC-1, 48 h; for CC50: read-out: LC50 (the source's name); procedure, shortened: as §1
HT-29 = assay: Cytotoxicity against human HT29 cells after 48 hrs by SRB assay; format: functional, cell-based; settings: Homo sapiens, HT-29, 48 h; for CC50: read-out: LC50 (the source's name); procedure, shortened: as §1
LoVo [3] = assay: Cytotoxicity against human LoVo cells after 48 hrs by SRB assay; format: functional; settings: for CC50: read-out: LC50 (the source's name)
LoVo [4] = assay: Cytotoxicity against human doxorubicin resistant LoVo cells after 48 hrs by SRB assay; format: functional; settings: for CC50: read-out: LC50 (the source's name); procedure, shortened: as §1
HeLa = assay: Cytotoxicity against human HeLa cells after 48 hrs by SRB assay; format: functional; settings: for CC50: read-out: LC50 (the source's name); procedure, shortened: as §1
[5] = Cytotoxicity against human HeLa-APL cells after 48 hrs by SRB assay; format: functional; procedure, shortened: as §1

SMILES	CC50 (DU-145) [nM]	CC50 [1] [nM]	CC50 [2] [nM]	CC50 (SK-BR-3) [nM]	GI50 (SK-MEL-28; read-out: GI50) [nM]	CC50 (SK-MEL-28) [nM]	LC50 (A549) [nM]	GI50 (K562) [nM]	TGI (K562) [nM]	CC50 (K562) [nM]	CC50 (PANC-1) [nM]	CC50 (HT-29) [nM]	GI50 (LoVo [3]) [nM]	TGI (LoVo [3]) [nM]	CC50 (LoVo [3]) [nM]	GI50 (LoVo [4]) [nM]	TGI (LoVo [4]) [nM]	CC50 (LoVo [4]) [nM]	GI50 (HeLa) [nM]	TGI (HeLa) [nM]	further results
C/C=C1\NC(=O)[C@H](Cc2cccs2)NC(=O)[C@@H](C(C)C)NC(=O)[C@@H]([C@H](C)CC)NC(=O)[C@H](NC(=O)[C@H](NC(=O)[C@H](CCCN)NC(=O)[C@H]2CCCN2C(=O)[C@H](NC(=O)[C@@H](NC(=O)[C@@H](NC(=O)[C@H](NC(=O)CC[C@@H](C)CC)C(C)C)[C@@H](C)O)C(C)C)C(C)C)[C@H](C)CC)[C@H](C)OC(=O)[C@H](C(C)C)NC1=O	1070	676	505	110	1580	1290	1210	4920	4290	2690	2010	657	751	1190	1930	390	391	393	1590	1290	TGI (DU-145): 1210 nM; GI50 (DU-145; read-out: GI50): 1380 nM; GI50 [2]: 855 nM; GI50 ([2]; read-out: GI50): 1710 nM; TGI (SK-MEL-28): 1430 nM; TGI (A549): 1450 nM; GI50 (A549; read-out: GI50): 1760 nM; GI50 (HT-29): 1290 nM; TGI (HT-29): 1020 nM; CC50 (HeLa): 1070 nM; GI50 [5]: 1770 nM; LC50 (concentration giving 50% net cell kill) [5]: 1130 nM; TGI [5]: 1420 nM
C/C=C1\NC(=O)[C@H](Cc2ccc(O)cc2)NC(=O)[C@@H](C(C)C)NC(=O)[C@@H]([C@H](C)CC)NC(=O)[C@H](NC(=O)[C@H](NC(=O)[C@H](CCCN)NC(=O)[C@H]2CCCN2C(=O)[C@H](NC(=O)[C@@H](NC(=O)[C@@H](NC(=O)[C@H](NC(=O)CC[C@@H](C)CC)C(C)C)[C@@H](C)O)C(C)C)C(C)C)[C@H](C)CC)[C@H](C)OC(=O)[C@H](C(C)C)NC1=O	1930	970	1000	184	2370	2100	1840	4920	4300	2700	2020	748	1830	2310	2690	1030	1720	2170	3620	4340	TGI (SK-MEL-28): 3820 nM; CC50 (HeLa): 2100 nM; LC50 (concentration giving 50% net cell kill) [5]: 1980 nM
C/C=C1\NC(=O)[C@H](Cc2ccc(Cl)cc2)NC(=O)[C@@H](C(C)C)NC(=O)[C@@H]([C@H](C)CC)NC(=O)[C@H](NC(=O)[C@H](NC(=O)[C@H](CCCN)NC(=O)[C@H]2CCCN2C(=O)[C@H](NC(=O)[C@@H](NC(=O)[C@@H](NC(=O)[C@H](NC(=O)CCCC(C)C)C(C)C)[C@@H](C)O)C(C)C)C(C)C)[C@H](C)CC)[C@H](C)OC(=O)[C@H](C(C)C)NC1=O	388	112	175	206	214	931	934	696	1090	1690	1700	143	21.6	55	83.8	57.1	44.9	340	193	184	GI50 (DU-145): 189 nM; GI50 (DU-145; read-out: GI50): 112 nM; GI50 [1]: 62.9 nM; GI50 ([1]; read-out: GI50): 46.3 nM; GI50 [2]: 122 nM; GI50 ([2]; read-out: GI50): 86.2 nM; GI50 (SK-BR-3): 38.6 nM; GI50 (SK-BR-3; read-out: GI50): 39.7 nM; GI50 (SK-MEL-28): 393 nM; GI50 (A549): 473 nM; GI50 (A549; read-out: GI50): 227 nM; GI50 (PANC-1): 1140 nM; TGI (PANC-1): 1700 nM; GI50 (HT-29): 36.5 nM; TGI (HT-29): 73.5 nM; CC50 (HeLa): 362 nM; GI50 [5]: 215 nM; LC50 (concentration giving 50% net cell kill) [5]: 286 nM; TGI [5]: 186 nM
